# Assay outcomes as filed in PubChem BioAssay.
# Sampled rows, rich in hits. Any-hit rate of the full collection: about 3%.
# rRNA inh HTS: inhibits bacterial ribosomal RNA function over humanized ribosomes | AID 720706 | GFP signal change (wild-type ribosome), % (concentration not given with the values) | E. coli WT GFP vs humanized-ribosome RFP mutants, fluorescence, 24 h; stronger effect = lower value; DMSO median 0, no signal -100 | 350,000 compounds, 1.6% hits;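 active = significant combined selectivity score with lowered wild-type GFP, culture density cut under 30%, mutant RFP and density less affected; inactive = any of these conditions unmet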
# PGC1a acetyl inh: PGC1a acetylation modulation, inhibitor mode. U2OS PGC1a acetylation, AlphaScreen anti-acetyl-lysine; with virally co-expressed GCN5 acetyltransferase. inhibition, % at 15.6 µM. 350,000 compounds, 0.17% hits;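 active = every replicate shows inhibition of at least 40%; inconclusive = mean inhibition at least 40% but some replicate below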;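 note: 0% = neutral control wells and 100% = positive control wells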
# SIRT5 block: blocks human SIRT5 desuccinylation of peptide; Purified SirT5, succinyl-peptide AMC, trypsin-coupled fluorescence; AID 652115; inhibition, % at 15 µM; 330,000 compounds, 1.1% hits; in the data active = inhibition above about 15%; inconclusive = no clear call, values can overlap the other calls
# Target sequence (Q9NXA8 whole entry, looked up): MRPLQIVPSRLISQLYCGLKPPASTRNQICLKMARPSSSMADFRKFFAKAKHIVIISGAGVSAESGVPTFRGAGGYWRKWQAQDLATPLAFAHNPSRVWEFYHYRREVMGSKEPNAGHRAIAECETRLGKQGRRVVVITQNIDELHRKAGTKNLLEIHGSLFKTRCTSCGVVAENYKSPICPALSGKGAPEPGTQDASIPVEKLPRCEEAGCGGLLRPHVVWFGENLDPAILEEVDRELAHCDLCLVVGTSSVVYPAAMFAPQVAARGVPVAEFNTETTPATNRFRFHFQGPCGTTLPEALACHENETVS
# C2C12 statin: protects C2C12 myotubes from simvastatin toxicity; ATP luminescence, 48 h; scaled: DMSO 0, geranylgeraniol control 100; rescue of ATP level, % at 7.49 µM; 330,000 compounds, 0.78% hits;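 active = mean ATP rescue above about 67%, or every replicate alone reaching that limit, limit read from the data, passing the limit was not always enough; inconclusive = no clear call, values can overlap the other calls; inactive = mean under the limit and some replicate under it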;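 note: myotubes were challenged with 10 µM simvastatin during compound exposure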
# Cneo AK release: Cryptococcus neoformans lysis via adenylate kinase release | C. neoformans lysis, adenylate kinase release luminescence, 4 h; normalised: neutral wells 0, clomiphene wells 100 | lysis activity, % at 15 µM | 360,000 compounds, 0.2% hits | AID 651654;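 active = mean lysis activity across replicates of at least 80%, whatever share of replicates individually reach that level; inactive = mean lysis activity below 80%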
#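 Assay system: log-phase C. neoformans yeast / Quantity: yeast cell density of 5 × 10^6 cells/mL / Medium: fresh YPD growth medium / Compound: single dose / Timing: static 4 h at 37 °C with compound, 1 h detection / Measured by: adenylate kinase release luminescence / Read-out: lysis from increased AK signal / Benchmarks: Clomiphene as positive lysis control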
# S100A4 inh HTS: inhibitors of human S100A4 binding to myosin IIA peptide. 360,000 compounds, 0.14% hits. P26447. S100A4/TAMRA-MyoIIA peptide fluorescence polarization. inhibition, % at 10.7 µM;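 active = mean inhibition of at least 70% across replicates, with every replicate also reaching that level; inconclusive = mean inhibition reaches 70% but some replicates fall short; inactive = mean inhibition below 70%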
# Target sequence (P26447 whole entry, looked up): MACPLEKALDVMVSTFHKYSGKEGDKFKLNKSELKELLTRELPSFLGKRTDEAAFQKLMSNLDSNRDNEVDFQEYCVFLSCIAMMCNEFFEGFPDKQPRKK
#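 Test system: S100A4 monomer protein; Medium: HEPES pH 7.2 with CaCl2, KCl, NaCl, DTT, Triton; Probe or stimulus: TAMRA-labelled myosin IIA heavy-chain peptide probe, 5 nM; Doses: one dose per compound; Times: polarization read 5 min after assay mix addition, stable 5–60 min; Benchmarks: neutral control DMSO, positive control TFP.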
# AID977621: growth inhibition of wild-type GFP E. coli, dose response, H69 mutant RFP, cherry-pick; shares compounds with rRNA inh HTS; E. coli wild-type GFP strain growth, fluorescence, 24 h; activity change, negative = inhibition at 50 µM; 1,900 tested, under 10 active; AID 977621;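 active = Wild-type ribosome reporter drop at least double the humanized mutant ribosome reporter drop, growth loss under a set limit; inconclusive = no clear call, values can overlap the other calls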;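 note: wild-type GFP and H69 mutant RFP strains grown together 50/50 in each well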
# AID977628: growth of wild-type and h24-humanized E. coli strains – h24 mutant RFP vs wild-type GFP, cherry-pick, dose response | E. coli WT GFP strain growth, fluorescence, 24 h | 1,900 tested, under 10 active | shares compounds with rRNA inh HTS | activity change, negative = inhibition at 50 µM | AID 977628;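 active = compound lowering the normal-ribosome reporter at least twice as much as the humanized-ribosome reporter, growth loss under a set limit; inconclusive = no clear call, values can overlap the other calls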;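 note: wild-type GFP and h24 humanized RFP strains co-cultured 1 to 1 per well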
# An asterisk follows results filed as active; ? = inconclusive; . = not tested or not shown; ! = a repeat was not active.
SMILES,rRNA inh HTS,PGC1a acetyl inh,SIRT5 block,C2C12 statin,Cneo AK release,S100A4 inh HTS,AID977621,AID977628
C[C@H]1CN([C@@H](C)CO)C(=O)CCCn2nncc2CO[C@@H]1CN(C)S(=O)(=O)c1ccc(F)cc1,-2,2,-1,0,50,0,.,.
O=C(C[C@@H]1C[C@H]2c3cc(NC(=O)Nc4ccc(C(F)(F)F)cc4)ccc3O[C@H]2[C@@H](CO)O1)NCc1cccnc1,0,-6,0,-3,-6,4,.,.
C[C@H](CO)N1C[C@H](C)[C@@H](CN(C)Cc2cccnc2)Oc2ncc(-c3ccccc3)cc2C1=O,2,-3,1,35,-4,11,.,.
O=C(CCN1CCCCC1)NCC[C@@H]1CC[C@@H](NC(=O)C2CCCC2)[C@@H](CO)O1,3,1,-1,-7,-4,0,.,.
CCc1cc(C(=O)c2ccc(OC)cc2)c(NC(=O)CN2CCCC2)s1,-4,.,-1,-6,3,-7,.,.
COc1cc(OC)cc(C(=O)N[C@H](C(=O)OCC(=O)Nc2ccc(F)c(F)c2F)C(C)C)c1,-20*,2,5,-11,4,-5,?,.
C[C@@H]1CCCCO[C@@H](CN(C)Cc2ccc3c(c2)OCO3)[C@H](C)CN([C@@H](C)CO)C(=O)c2cc(N(C)C)ccc2O1,-2,-8,2,6,3,3,.,.
CO[C@@H]1CN(C)C(=O)c2ccc(NC(=O)c3nc4ccccc4s3)cc2OC[C@@H](C)N(Cc2ccncc2)C[C@@H]1C,-25*,0,2,2,-2,-28,.,?
O=C(NCc1ccco1)c1ccc(COc2cccc3ccccc23)cc1,-24*,0,0,11,-2,3,-16,.
C[C@@H]1CCCCO[C@@H](CN(C)C)[C@H](C)CN([C@H](C)CO)C(=O)c2cc(NC(=O)Nc3ccc(F)cc3)ccc2O1,1,-6,-3,38,-4,-47,.,.
O=C(Cc1cccc2ccccc12)Nc1ccccc1C(=O)O,-35*,-1,-2,2,-3,4,-12,.
CNC(=O)c1ccc(-c2ccc(OC)cc2)s1,.,2,.,-9,75,.,.,.
COc1ccc(Cl)cc1NC(=O)CN(C)CC(=O)Nc1ccccc1-c1ccccc1,-24*,-6,4,10,0,0,-9.7,.
Fc1cccc(Cc2c(-c3ccco3)nc3c4ccccc4ccn23)c1,-21*,1,-7,4,-4,-10,-9.8,.
CC(=O)OC(COc1cccc(C)c1)Cn1cnc2ccccc21 (stereo not drawn),-37*,-8,-3,.,.,-1,-14,?
O=C1CCCc2c1nc(-c1ccc([N+](=O)[O-])cc1)n2O,-18*,.,-1,.,.,-4,?,?
CC(=O)Nc1cccc(OCCCOc2ccc([N+](=O)[O-])cc2)c1,3,.,-1,.,.,2,.,.
COc1ccc(S(=O)(=O)N(C)C[C@@H]2OCCCC[C@@H](C)Oc3ccc(NS(=O)(=O)c4cn(C)cn4)cc3C(=O)N([C@@H](C)CO)C[C@H]2C)cc1,-6,-5,5,.,-1,-6,.,.
C[C@H](CO)N1C[C@H](C)[C@@H](CN(C)Cc2ccc(Cl)c(Cl)c2)Oc2ccc(NC(=O)NC3CCCCC3)cc2CC1=O,-3,-9,0,?,11,-2,.,.
NC(=S)N/N=C/c1ccc(-c2cc(Cl)cc(Cl)c2)o1,.,-18,.,1,10,.,.,.
C[C@@H]1CCCCO[C@@H](CN(C)C(=O)NC2CCCCC2)[C@@H](C)CN([C@@H](C)CO)C(=O)c2cc(N(C)C)ccc2O1,2,4,-1,7,4,1,.,.
O=S(=O)(NN=C1CCCCCCC1)c1ccccc1,6,1,.,3,1,-4,.,.
CO[C@@H]1CN(C)C(=O)c2cc(NC(=O)c3ccccc3F)ccc2OC[C@@H](C)N(CC2CC2)C[C@@H]1C,1,1,-3,17,-45,11,.,.
COc1ccc(-c2nc3ccccc3nc2-c2ccc(OC)cc2)cc1,-5,-34,-3,12,1,-4,.,.
CC1CCCCN1CC(O)COCCC12CC3CC(CC(C3)C1)C2 (stereo not drawn),-29*,-19,4,-25,0,-3,-23,.
SMILES,rRNA inh HTS,PGC1a acetyl inh,SIRT5 block,C2C12 statin,Cneo AK release,S100A4 inh HTS,AID977621,AID977628
O=C(Nc1ccc(Cl)c(Cl)c1)c1ccc(Cl)c(Cl)c1,-17*,.,-5,0,-1,15,-17,-6.6
Cc1cc(C)cc(NC(=O)c2cccc(NC(=O)c3ccco3)c2)c1,-24*,-13,-4,.,-2,0,-25,.
C=C(C)Cn1c(SCC(=O)O)nc2c1c(=O)[nH]c(=O)n2C,-12*,3,0,-5,4,-9,?,?
C(#CSCc1ccccc1)SCc1ccccc1,0,1,-4,9,-2,-20,.,.
C[C@@H]1CN([C@H](C)CO)C(=O)Cc2cc(NC(=O)C3CC3)ccc2O[C@H]1CN(C)C(=O)Nc1cccc2ccccc12,4,-8,0,-3,-8,-6,.,.
NC(=O)c1sc2nnc(-c3ccccc3)c(-c3ccccc3)c2c1N,-29*,3,0,-12,3,-5,.,-8.1
Cc1cccc(NC(=O)CCCN2C(=O)c3ccccc3C2=O)n1,.,.,.,.,1,.,.,.
Brc1ccc(-c2nc3c4ccccc4ccn3c2Cc2ccccc2)cc1,-22*,-3,-2,-14,.,-14,9.1,0.43
C[C@@H]1CN([C@@H](C)CO)C(=O)c2cccc(NC(=O)c3ccncc3)c2O[C@H]1CN(C)Cc1ccc(Cl)c(Cl)c1,.,-3,-1,-11,2,9,.,.
CCC1CCCCN1C(=O)CSc1nnc(-c2cccc(Cl)c2)o1 (stereo not drawn),-26*,.,.,6,-3,5,-12,-15
